Screens deposited in PubChem by Broad Institute.
Shown is part of a subset that was picked to be rich in hits.
KDM4C inh: inhibitors of GASC-1 (KDM4C) histone demethylase, primary screen, biochemical, single concentration HTS. Lysine-specific demethylase 4C (Homo sapiens), Q9H3R0. GST-KDM4C 2-372, H3K9me3 peptide, LANCE TR-FRET. inhibition, % at 12.5 µM. 0.15% of 96,000 active;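 active = mean replicate inhibition above about 25%, with at least 55% of replicates also reaching it, limit read from the data, passing the limit was not always enough; inconclusive = only one of those two conditions met; inactive = neither condition met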
Target sequence (Q9H3R0 2-372 limits assumed): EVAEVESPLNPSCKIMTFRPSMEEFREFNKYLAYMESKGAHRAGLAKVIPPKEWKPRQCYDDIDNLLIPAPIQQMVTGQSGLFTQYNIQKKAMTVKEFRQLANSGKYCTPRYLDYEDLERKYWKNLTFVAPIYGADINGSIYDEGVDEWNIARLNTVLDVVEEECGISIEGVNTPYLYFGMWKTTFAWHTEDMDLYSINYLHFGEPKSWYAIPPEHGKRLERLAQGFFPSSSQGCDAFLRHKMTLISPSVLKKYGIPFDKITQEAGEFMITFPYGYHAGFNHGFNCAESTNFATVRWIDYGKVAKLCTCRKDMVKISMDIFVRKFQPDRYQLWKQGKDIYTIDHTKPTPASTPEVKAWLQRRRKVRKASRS
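Material: GST-tagged GASC-1 (JMJD2C) catalytic fragment, aa 2-372 / Quantity: enzyme final amount 10 nM / Medium: HEPES buffer, pH 7.5, plus ascorbate / Doses: one test concentration per compound / Incubation: 30 min reaction, 60 min detection, RT / Measured by: LANCE TR-FRET / Read-out: inhibition from TR-FRET ratio decrease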
T cruzi growth-1: T. cruzi intracellular proliferation inhibitors, primary screen, cell-based, beta-gal Tulahuen parasites, NIH3T3 host, luminescence. T. cruzi beta-gal in NIH3T3, GalScreen luminescence, 90 h. inhibition, % at 8.34 µM. 5.9% of 77,000 active;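 active = mean inhibition above about 93%, with at least 55% of replicates each passing it, limit read from the data, passing the limit was not always enough; inconclusive = only one of those two conditions holds; inactive = neither condition holds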
IDH1 R132H inh: inhibitors of IDH1 R132H reductase, primary screen, biochemical, plate reader, single point; inhibition, % at 10 µM; Isocitrate dehydrogenase [NADP] cytoplasmic (Homo sapiens), O75874; diaphorase/resazurin fluorescence, 60 min; AID 624101, 2012; 0.18% of 70,000 active; in the data active = inhibition above about 34%; inconclusive = no clear call, values can overlap the other calls; inactive = below about 11%
Target sequence (O75874 whole entry R132H): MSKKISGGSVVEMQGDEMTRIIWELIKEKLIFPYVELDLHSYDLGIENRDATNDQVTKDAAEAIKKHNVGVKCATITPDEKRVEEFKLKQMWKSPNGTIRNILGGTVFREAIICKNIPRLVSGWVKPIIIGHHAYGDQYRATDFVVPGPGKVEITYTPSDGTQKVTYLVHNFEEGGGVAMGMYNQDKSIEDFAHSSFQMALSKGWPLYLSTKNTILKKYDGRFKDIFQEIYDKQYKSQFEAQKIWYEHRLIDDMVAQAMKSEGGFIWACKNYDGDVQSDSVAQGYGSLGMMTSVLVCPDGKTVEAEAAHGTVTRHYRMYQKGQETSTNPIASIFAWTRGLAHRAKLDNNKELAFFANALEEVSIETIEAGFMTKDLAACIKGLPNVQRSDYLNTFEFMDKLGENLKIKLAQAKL
T cruzi growth-2: T. cruzi intracellular proliferation inhibitors, confirmation, cell-based, NIH3T3 host, beta-gal parasite, luminescence, cherry-pick. 72% of 5,600 active. T. cruzi beta-gal in NIH3T3, GalScreen luminescence, 90 h. shares compounds with T cruzi growth-1. AID 651739, 2012. inhibition, % at 8.35 µM;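 active = mean replicate inhibition above about 95% and at least 55% of replicates individually reaching it, limit read from the data; inconclusive = only one of the two criteria is met; inactive = neither criterion is met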
T cruzi growth-3: inhibitors of intracellular T. cruzi replication, confirmation, NIH3T3 host cells, beta-gal parasites, cherry-pick, set 2. shares compounds with T cruzi growth-1. T. cruzi beta-gal in NIH3T3, GalScreen luminescence, 90 h. inhibition, % at 2.09 µM. 21% of 5,600 active. AID 651740, 2012;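 active = mean inhibition above about 95%, with at least 55% of replicates also reaching it, limit read from the data; inconclusive = meets just one of the two conditions; inactive = meets neither condition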
NIH3T3 tox: cytotoxicity in mouse NIH/3T3 fibroblasts, confirmation, cytotoxicity control for T. cruzi proliferation inhibitor project, cell-based, cherry-pick, single point; shares compounds with T cruzi growth-1; cytotoxicity (signal decrease), % at 8.35 µM; NIH/3T3 viability, CellTiter-Glo ATP luminescence, 90 h; AID 651742, 2012; 14% of 5,600 active;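 active = mean signal decrease across replicates above about 35% based on untreated-well scatter, with enough replicates individually passing, limit read from the data; inconclusive = no rule stated though some were filed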
3T3 cytotox 2: NIH/3T3 fibroblast cytotoxicity, confirmation, cytotoxicity control, cell-based, cherry-pick, single point, set 2. shares compounds with T cruzi growth-1. NIH/3T3 viability, CellTiter-Glo ATP luminescence, 90 h. inhibition, % at 24.9 µM. 56% of 5,600 active;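 active = mean loss of cell viability signal at or above a set limit, and enough replicates individually reaching it; inconclusive = meets only the mean limit or only the replicate share; inactive = meets neither condition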
Each line names hits and unclear results; the compound was inactive in the other large screens (follow-up assays come after a bar, where shown); ! = not active in a repeat.

COc1ccccc1-c1ccc([C@H]2[C@@H](CO)N3CCCCN(Cc4ccncc4)C[C@H]23)cc1	none (no result: IDH1 R132H inh)
C[C@H]1CN([C@@H](C)CO)C(=O)c2ccccc2-c2ccccc2CO[C@@H]1CN(C)C(=O)Nc1ccnc(N2CCOCC2)c1	T cruzi growth-1 108 | T cruzi growth-2 101 | T cruzi growth-3 inconclusive | NIH3T3 tox inactive | 3T3 cytotox 2 inactive
C[C@@H](NC(=O)[C@@H]1N[C@@H]2c3ccc(C4=CCCCC4)c(=O)n3C[C@@H]2[C@H]1CO)c1ccccc1	T cruzi growth-1 101 (no result: IDH1 R132H inh) | T cruzi growth-2 109 | T cruzi growth-3 inactive | NIH3T3 tox inactive | 3T3 cytotox 2 inactive
C[C@@H]1CCCCO[C@@H](CN(C)Cc2ccc(C(=O)O)cc2)[C@H](C)CN([C@H](C)CO)C(=O)c2cc(NC(=O)Nc3ccc(C(F)(F)F)cc3)ccc2O1	none
C[C@@H]1CN([C@@H](C)CO)C(=O)c2cccc(NC(=O)C3CCCCC3)c2O[C@H]1CN(C)S(C)(=O)=O	none (no result: IDH1 R132H inh)
C/C=C/c1ccc2c(c1)O[C@H](CN(C)C(=O)c1ccncc1)[C@@H](C)CN([C@H](C)CO)S2(=O)=O	none
C[C@@H]1CCCCO[C@@H](CN(C)Cc2ccccc2)[C@@H](C)CN([C@@H](C)CO)C(=O)c2cc(NC(=O)Nc3ccc(C(F)(F)F)cc3)ccc2O1	none
CN(C)C(=O)c1cccc(-c2ccc([C@H]3[C@@H](CO)N(C(=O)C4CCC4)[C@H]3C#N)cc2)c1	T cruzi growth-1 104 (no result: IDH1 R132H inh) | T cruzi growth-2 inactive | T cruzi growth-3 inactive | NIH3T3 tox inactive | 3T3 cytotox 2 inactive
CO[C@H]1CN(C)C(=O)c2ccc(NC(=O)c3cnccn3)cc2OC[C@H](C)NC[C@H]1C	none
C[C@H](CO)N1C[C@H](C)[C@@H](CN(C)C(=O)c2ccccc2)Oc2cc(/C=C/c3ccccc3)ccc2S1(=O)=O	T cruzi growth-1 inconclusive (no result: KDM4C inh) | T cruzi growth-2 103.9 | T cruzi growth-3 inactive | NIH3T3 tox inactive | 3T3 cytotox 2 42.6
C[C@@H]1CN([C@H](C)CO)S(=O)(=O)c2ccc(C#Cc3ccccc3)cc2O[C@@H]1CN(C)C(=O)Nc1ccccc1	none
Cc1ccc(S(=O)(=O)N(C)C[C@H]2Oc3ccc(NS(=O)(=O)c4ccccc4)cc3C(=O)N([C@H](C)CO)C[C@@H]2C)cc1	none
Cc1ccc(S(=O)(=O)N(C)C[C@H]2Oc3cc(C#CC4CCCC4)ccc3S(=O)(=O)N([C@H](C)CO)C[C@@H]2C)cc1	T cruzi growth-1 127 | T cruzi growth-2 100 | T cruzi growth-3 108 | NIH3T3 tox inactive | 3T3 cytotox 2 51
COc1ccc(C)cc1S(=O)(=O)N1CCC(C(=O)Nc2cccc(SC)c2)CC1	none (no result: KDM4C inh, T cruzi growth-1)
C[C@@H]1CCCCO[C@@H](CN(C)C(=O)C2CCCCC2)[C@H](C)CN([C@@H](C)CO)C(=O)c2cc(NS(=O)(=O)c3cccs3)ccc2O1	none
CC(=O)N1CCCCN2[C@H](CO)[C@@H](c3ccc(-c4cccc(C)c4)cc3)[C@@H]2C1	none (no result: IDH1 R132H inh)
C[C@@H]1CCCCO[C@@H](CN(C)C(=O)Nc2ccccc2)[C@@H](C)CN([C@@H](C)CO)C(=O)c2cc(NC(=O)Nc3ccc(F)cc3)ccc2O1	none (no result: T cruzi growth-1)
O=C(c1ccc(F)cc1)N1CC[C@@H]2[C@H](CO)Nc3ccc(-c4ccccc4F)cc3[C@@H]21	T cruzi growth-1 inconclusive (no result: IDH1 R132H inh) | T cruzi growth-2 98 | T cruzi growth-3 inactive | NIH3T3 tox inactive | 3T3 cytotox 2 85
C[C@@H]1CN([C@H](C)CO)S(=O)(=O)c2ccc(C#Cc3ccccc3)cc2O[C@H]1CN(C)C(=O)Nc1ccc2c(c1)OCO2	T cruzi growth-1 92 (no result: IDH1 R132H inh) | T cruzi growth-2 108 | T cruzi growth-3 96! | NIH3T3 tox inactive | 3T3 cytotox 2 32
Cc1ccccc1-c1ccc2c(c1)O[C@H](CN(C)C(=O)Nc1ccccc1)[C@@H](C)CN([C@@H](C)CO)S2(=O)=O	T cruzi growth-1 92 | T cruzi growth-2 102 | T cruzi growth-3 inactive | NIH3T3 tox inconclusive | 3T3 cytotox 2 64
O=C(C[C@@H]1CC[C@H]2[C@@H](COC[C@@H](O)CN2Cc2nccs2)O1)NCc1ccccc1Cl	none (no result: IDH1 R132H inh)
C[C@@H]1CN([C@@H](C)CO)C(=O)c2cc(C#CCC3CCCC3)cnc2O[C@H]1CN(C)C(=O)CC1CC1	T cruzi growth-1 100.1 | T cruzi growth-2 inconclusive | T cruzi growth-3 inactive | NIH3T3 tox inactive | 3T3 cytotox 2 38.7
C[C@H](CO)N1C[C@H](C)[C@@H](CN(C)C)Oc2cc(C#CC3CCCCC3)ccc2S1(=O)=O	none
C[C@H](CO)N1C[C@H](C)[C@@H](CN(C)Cc2ccccc2)Oc2ccc(NS(=O)(=O)c3ccc(Cl)cc3)cc2CC1=O	none
CC(=O)N1[C@@H]2Cn3c(cccc3=O)[C@H]1[C@@H](C(=O)N1CCc3ccccc3C1)[C@@H]2CO	none (no result: IDH1 R132H inh)
COc1ccc(S(=O)(=O)N2C[C@H](O)COC[C@H]3O[C@@H](CC(=O)N[C@H]4CCN(Cc5ccccc5)C4)CC[C@@H]32)cc1	T cruzi growth-1 inconclusive (no result: IDH1 R132H inh) | T cruzi growth-2 inactive | T cruzi growth-3 inactive | NIH3T3 tox inactive | 3T3 cytotox 2 inactive
CC(C)CC#Cc1ccc2c(c1)O[C@H](CN(C)S(=O)(=O)c1cccc(F)c1)[C@H](C)CN([C@@H](C)CO)S2(=O)=O	T cruzi growth-1 118 | T cruzi growth-2 inactive | T cruzi growth-3 100 | NIH3T3 tox inactive | 3T3 cytotox 2 60
CC(C)NC(=O)N(C)C[C@@H]1OCCCC[C@H](C)Oc2ccc(NC(=O)C3CCCCC3)cc2C(=O)N([C@@H](C)CO)C[C@@H]1C	none
C[C@H](CO)N1C[C@H](C)[C@H](CN(C)S(=O)(=O)c2ccc(Cl)cc2)Oc2ccc(NC(=O)NC3CCCCC3)cc2CC1=O	none
Cc1ccc2ccc(C(Nc3ccccn3)c3cccc([N+](=O)[O-])c3)c(O)c2n1 (stereo not given)	none (no result: KDM4C inh, T cruzi growth-1)
COc1ccc(S(=O)(=O)N2CC[C@@H]3[C@H]2c2cc(-c4ccccc4F)ccc2N[C@@H]3CO)cc1	none (no result: IDH1 R132H inh)
N#C[C@H]1[C@H](c2ccccc2C2=CCCC2)[C@@H](CO)N1C(=O)CN1CCOCC1	none (no result: T cruzi growth-1, IDH1 R132H inh)
CC1CCC2(OC1)OC1CC3C4CC=C5C[C@@H](O)CC(O)[C@]5(C)C4CC[C@]3(C)C1C2C (stereo not given in full)	none (no result: KDM4C inh, T cruzi growth-1)
